hK5 inh = inhibitors of human kallikrein 5 | AID 873 | inhibition, % at 5 µM | 0.59% of 210,000 active | recombinant hK5, fluorogenic AMC substrate cleavage;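 active = inhibition of 40% or more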;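 note: 0% = enzyme controls without compound and 100% = no-enzyme blanks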
PGE2 EP2 inh = blocks the human prostaglandin E2 receptor EP2 | P43116 | AID 1422 | C6 glioma cells expressing human EP2, cAMP TR-FRET; cells stimulated with saturating PGE2 | 0.52% of 260,000 active | inhibition, % at 25 µM;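 active = percent inhibition above 40 after rounding to a whole number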;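 note: rat C6 glioma host cells with rolipram phosphodiesterase inhibitor present; the protocol text gives 20 µM as final concentration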
thrombin 1536 = blocks human thrombin protease activity. P00734. alpha-thrombin, Boc-VPR-AMC fluorogenic substrate cleavage. inhibition, % at 5 µM. 0.26% of 220,000 active;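 active = inhibition at or above 40%; inactive = inhibition below 40%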;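 note: 0% = enzyme with no compound and 100% = wells without enzyme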
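System: human alpha-thrombin protein; Compound dosing: one concentration per compound, 5 µM, with 0.2% DMSO; Timing: reaction at room temperature; Technique: AMC fluorescence, 355/460 nm; Controls: enzyme without compound as high, wells lacking enzyme as low.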
FXIa inh = blocks human coagulation factor XIa protease activity; inhibition, % at 5 µM; 0.14% of 220,000 active; P03951; purified FXIa, Boc-Glu-Ala-Arg-AMC fluorogenic substrate;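 active = inhibition of at least 40%; inactive = inhibition below 40%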;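 note: fluorescence of freed AMC excited at 355 nm; 0% = enzyme without compound and 100% = no enzyme blank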
FXIIa inh = blocks human coagulation factor XIIa protease activity; purified FXIIa, Boc-QGR-AMC fluorogenic substrate, 2 h; inhibition, % at 5 µM; P00748; 0.3% of 220,000 active; in the data active = inhibition above about 40%;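 note: 0% = enzyme with no compound and 100% = blank without enzyme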
Target sequence (P00748 20-372 limits assumed): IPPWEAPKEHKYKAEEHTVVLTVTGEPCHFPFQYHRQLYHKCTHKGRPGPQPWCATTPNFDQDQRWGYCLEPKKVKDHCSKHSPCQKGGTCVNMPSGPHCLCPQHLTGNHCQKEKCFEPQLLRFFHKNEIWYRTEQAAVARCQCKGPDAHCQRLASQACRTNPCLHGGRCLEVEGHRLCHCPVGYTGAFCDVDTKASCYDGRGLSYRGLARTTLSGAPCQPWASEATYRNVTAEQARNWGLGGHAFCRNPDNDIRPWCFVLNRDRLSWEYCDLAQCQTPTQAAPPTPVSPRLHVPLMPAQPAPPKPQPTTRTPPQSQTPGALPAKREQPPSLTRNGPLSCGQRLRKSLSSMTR
Target sequence (P00748 373-615 limits assumed): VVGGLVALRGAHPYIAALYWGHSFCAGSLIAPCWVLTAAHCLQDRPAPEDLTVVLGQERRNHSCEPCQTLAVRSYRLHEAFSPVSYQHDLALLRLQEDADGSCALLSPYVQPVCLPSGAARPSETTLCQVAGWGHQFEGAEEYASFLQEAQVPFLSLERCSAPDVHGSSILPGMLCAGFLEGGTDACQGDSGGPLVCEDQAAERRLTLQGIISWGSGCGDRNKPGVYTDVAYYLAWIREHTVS
EP2 mod = EP2 receptor (human) modulation; P43116; EP2-expressing cells, cAMP HTRF FRET, PGE2 co-stimulation; induction, % at 25 µM; 0.83% of 260,000 active; AID 940;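 active = compounds whose cAMP rise, as percent of the full-agonist control response, exceeds 60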;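 note: rat C6 glioma line stably carrying human EP2 under a CMV promoter; the protocol text gives 20 µM as final concentration; 100% = response of wells given 1 µM PGE2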
Numbers without * were called inactive; x = no result shown; ! = not active in a repeat. This is a sample that favours compounds with a hit; in the whole collection about 2.1% have one here.

SMILES	hK5 inh	PGE2 EP2 inh	thrombin 1536	FXIa inh	FXIIa inh	EP2 mod
Brc1cccc(/C=N/Nc2nn[nH]n2)c1	39.7	11.9	18.1	101.7*	42.8*	4.5
N#Cc1c(N)sc(=S)c2c1CCCC2	-1.6	63.7*	-7.4	-6.3	12.2	14.1
c1cncc(-c2csc(NCc3ccco3)n2)c1	11.2	-0.1	1.4	15.3	45.7*	11.9
Cc1ccc(S(=O)(=O)NN2C(=O)/C(=C/c3cccn3C)SC2=S)cc1	40.9*	6.6	19.8	5.2	33.7	-2.9
CCCn1c(Cc2ccccc2)n[nH]c1=S	-8.6	19.0	3.1	4.3	17.2	37.8
COc1ccc(-c2nnc(SCC(=O)c3ccc4c(c3)OCCO4)o2)c(OC)c1	x	18.8	x	x	x	18.6
CCN1CCCC1CN(Cc1cnc(-c2ccc(OC)cc2)nc1)Cc1ccccn1 (stereo unspecified)	x	8.9	x	x	x	-49.3
Cc1ccc(Oc2ccc(Cl)cc2NC(=O)c2cnccn2)cc1	-9.5	7.4	3.8	1.8	9.2	53.7
c1ccc(N(c2ccccc2)c2nc(-n3ccnc3)nc(-n3ccnc3)n2)cc1	-24.7	66.8*	-1.5	-6.3	12.5	-45.9
COc1ccc(-c2csc(N(C)C(=O)C3CCCCC3)n2)cc1	x	6.4	x	x	x	6.8
Cc1cc(C(=O)OCC(=O)c2cccc([N+](=O)[O-])c2)c2cccc(C)c2n1	-10.8	x	60.7*	-12.8	3.0	15.8
Cn1c2ccc(Br)cc2c2nnc(SCC(N)=O)nc21	x	6.7	x	x	x	-4.4
O=C(C1=C(O)C(=O)N(CC2CCCO2)C1c1ccc(O)cc1)c1ccco1 (stereo unspecified)	x	9.5	x	x	x	3.8
CC1CCN(c2nnc(-c3ccccc3)c3ccccc23)CC1	4.5	13.5	-1.5	-1.5	8.4	64.5*
O=[N+]([O-])c1ccc(NN=C2c3ccccc3Cc3ccccc32)c([N+](=O)[O-])c1	x	44.2*	x	x	x	24.1
Cc1cc(NC(=O)CCN2C(=O)/C(=C\c3ccccc3)SC2=S)no1	-1.8	11.2	5.8	2.4	10.1	-26.8
O=C(COc1ccccc1)N/N=C/c1sc(=O)n(Cc2cccc(C(=O)O)c2)c1Cl	-1.4	6.3	-9.3	-4.5	0.6	19.3
O=C1C(Cl)=C(Nc2ccc(S(=O)(=O)Nc3ccccn3)cc2)C(=O)c2ccccc21	x	107.1*	x	x	x	-63.1
Cc1ccc(-c2nnn(CC(=O)N(c3ccccc3C)C(C(=O)NC3CCCC3)c3ccco3)n2)o1 (stereo unspecified)	x	7.9	x	x	x	6.5
Cc1ccc(-c2cc(C(=O)Nc3ccc(S(=O)(=O)Nc4onc(C)c4C)cc3)c3ccccc3n2)cc1	-4.3	7.3	-10.7	-1.6	2.5	20.0
COc1cc(NC(=O)c2nccnc2C(=O)O)cc(OC)c1	122.0*	8.2	16.5	4.1	2.1	11.2
Cc1cc(C(F)F)n2nc(C(=O)Nc3cccc(Cl)c3Cl)nc2n1	x	5.3	x	x	x	-35.3
CCOC(=O)c1sc(NC(=O)CSC(=S)N2CCN(C)CC2)nc1C	36.6	12.6	14.1	44.3*	32.8	13.7
O=c1c2[nH]c3cccc(Cl)c3c2ncn1CCN1CCCCC1	-21.4	8.7	0.4	18.6	42.7*	-7.0
OCCN1C2=NCCN2c2ccccc21	x	10.9	x	x	x	-14.5
SMILES	hK5 inh	PGE2 EP2 inh	thrombin 1536	FXIa inh	FXIIa inh	EP2 mod
CCCCc1ccc(C(=O)NC(C(=O)O)C(C)C)cc1 (stereo unspecified)	-0.3	12.3	-4.5	-5.4	-12.8	26.4
CCn1c(=O)c(C(=O)NCc2ccc(OC)cc2)c(O)c2ccccc21	3.1	-1.1	2.8	3.7	6.3	61.7*
Cc1ccc(NC(=O)c2cccc(N3C(=O)C4C5CCC(C5)C4C3=O)c2)c(C)c1 (stereo unspecified)	0.0	1.4	2.1	12.7	4.7	-0.6
Cc1ccc2[nH]c(=O)c(C(c3nnnn3CC3CCCO3)N3CCc4ccccc43)cc2c1 (stereo unspecified)	x	9.9	x	x	x	-7.6
Cc1nnc(SCc2cccc(Oc3ccccc3)c2)n1N	58.8*	1.8	26.3	2.8	-1.4	16.3
COc1ccc(CN2CCC(O)(c3ccccc3F)CC2)cc1Cn1ccnc1	x	7.3	x	x	x	-50.1
O=C1C2C3c4ccccc4C(c4ccccc43)[C@@H]2C(=O)N1c1ccccn1 (stereo partly specified)	-5.7	9.2	-8.8	1.9	3.7	0.8
CC(Sc1nnc(-c2ccco2)o1)C(=O)NCCC1=CCCCC1 (stereo unspecified)	47.4*	2.0	x	28.4	21.0	-3.1
O=C(CCl)NC1(C(F)(F)F)C(=O)Nc2c1c(=O)[nH]c(=O)n2-c1ccccc1 (stereo unspecified)	2.6	10.1	1.8	5.5	12.9	5.6
CC(C)(C)NC(=O)NC(=O)COC(=O)Cn1cnc2ccccc2c1=O	-0.1	2.6	-1.2	-3.7	4.4	6.9
CC(C)n1nccc1C(=O)Nc1ncc(-c2ccc(Br)cc2)n1C	x	8.0	x	x	x	-65.3
Cn1cc(C(O)CN2CCC(O)(c3ccc(C(F)(F)F)cc3)CC2)c2ccccc21 (stereo unspecified)	x	6.6	x	x	x	-72.5
Cc1ccccc1NC(=O)c1cccc(N2C(=O)C3C4CCC(C4)C3C2=O)c1 (stereo unspecified)	42.9*	2.5	20.5	15.2	21.2	11.2
N#C[C@H](c1ccccc1)N1CCCN([C@@H](C#N)c2ccccc2)C1c1ccccc1O (stereo partly specified)	x	43.0*	x	x	x	3.6
CC(C)c1ccc2c(c1)CC[C@@H]1[C@](C)(CN)CCC[C@@]21C	x	89.9*	x	x	x	-5.5
O=C1CN(C(=O)COc2cccc(F)c2)c2ccccc2N1	-4.2	3.7	6.0	4.8	2.4	-7.7
CCOC(=O)c1c(NC(=O)c2ccc(Cl)s2)sc(C)c1C	x	13.2	x	x	x	x
CC(=O)c1ccc2c(c1)N(C)c1ccccc1S2	40.9*	10.4	17.2	15.6	20.6	-49.0
CCCn1[nH]cc(SC)c(=O)c1=O	121.6*	3.1	17.2	5.5	16.2	7.0
O=C(CCCC(=O)OCC(=O)c1cccs1)Nc1ccc(Cl)c(Cl)c1	x	9.1	x	x	x	-192.7
Cc1[nH]c(=O)[nH]c(=O)c1/C=N/NC(=O)[C@H](CC(C)C)NC(=O)OC(C)(C)C	-20.0	x	1.6	-2.9	7.2	11.8
Cc1ccc(N=c2ssnc2Cl)cc1	-5.6	134.3*	-3.1	-5.5	3.4	-46.9
CCOC(=O)c1ccccc1NC(=O)N1CCn2c(C)ccc2C1CC (stereo unspecified)	-26.1	0.5	3.4	-8.3	-3.2	64.1*
Cc1cc(C)c(C)c(S(=O)(=O)Nc2ccccc2C(=O)NCCCn2ccnc2)c1C	-6.2	0.6	3.9	7.0	14.9	-5.6
COc1ccc(C2=NNC(c3cccnc3)=Nc3ccc(OC)cc32)cc1	3.9	10.1	1.5	1.3	13.5	1.3
CC1(C)N([O-])c2cc([N+](=O)[O-])ccc2[N+]1=O	0.3	86.8*	1.9	2.5	12.5	-44.9
